What is called AUC is the area under the concentration-time curve, a measure of exposure. As usually defined, the Cmax is the peak of the concentration-time curve. One may read the Tmax as the time at which the peak concentration occurs. One may read the solubility as how much of the substance goes into solution per volume. One may read the bioavailability as dose-corrected exposure relative to a reference, in per cent. A higher bioavailability goes with much systemic uptake.

Each structure is given as a SMILES string.

The values below come from ChEMBL document CHEMBL2176971 (Bioorg Med Chem Lett, 2012).

The nature of data set [1]: AUCall in rat at 2 mg/kg, iv. The format is ADME, organism-based. Further details: dose 2 mg/kg, route intravenous; call rule not given here. The following applies: plasma.
Data set [2] in a line: Cmax in rat at 2 mg/kg, iv. Further details: dose 2 mg/kg, route intravenous. The following applies: in vivo. Type of data set: ADME, organism-based.
Data set [3] in a line: Apparent volume of distribution in rat at 2 mg/kg, iv. Also noted: dose 2 mg/kg, route intravenous. Type of data set: ADME, organism-based. As to conditions: in vivo, read-out: Vz.
Data set [4] is described as follows: Cmax in dog at 2 mg/kg, iv. The format is ADME, organism-based, Canis lupus familiaris. Further details: dose 2 mg/kg, route intravenous. As to conditions: in vivo.
For data set [5], the system named is Rattus norvegicus. The data set is described as follows: AUCall in rat assessed as sulfoxide metabolite level at 20 mg/kg, po. The format is ADME, organism-based, Plasma. Further details: dose 20 mg/kg, route oral. As to conditions: in vivo. Put shortly: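 Rats given the parent sulfide compound orally at 20 mg/kg, with plasma monitored for its in vivo sulfoxide metabolite; exposure to that metabolite is reported as AUCall. A separate i.v. dose of 2 mg/kg in rats was also monitored for this metabolite.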

Data set [6] is described as follows: AUCall in rat at 20 mg/kg, po. The format is ADME, organism-based. Also noted: dose 20 mg/kg, route oral. As to conditions: plasma.
For data set [7], the system named is Rattus norvegicus. The experiment in a line: Drug metabolism in rat assessed as sulfoxide metabolite formation at 2 mg/kg, iv. Further details: dose 2 mg/kg, route intravenous. As to conditions: in vivo. Type of data set: ADME, organism-based. Put shortly: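 Rats dosed i.v. at 2 mg/kg and plasma monitored in vivo for the sulfoxide metabolite. AUCall was also measured after 20 mg/kg oral dosing.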

A short description of data set [8]: Cmax in rat at 20 mg/kg, po. Type of data set: ADME, organism-based. Also noted: dose 20 mg/kg, route oral. The following applies: in vivo.
Data set [9] is described as follows: Tmax in rat at 20 mg/kg, po. Type of data set: ADME, organism-based. As to conditions: in vivo. Further details: dose 20 mg/kg, route oral.
The nature of data set [10]: Solubility of the compound. The format is physicochemical.
Data set [11] in a line: Apparent volume of distribution in dog at 2 mg/kg, iv. As to conditions: in vivo, read-out: Vz. Type of data set: ADME, organism-based, Canis lupus familiaris. Also noted: dose 2 mg/kg, route intravenous.
The nature of data set [12]: AUCall in dog at 10 mg/kg, po. The following applies: plasma. The format is ADME, organism-based, Canis lupus familiaris. Also noted: dose 10 mg/kg, route oral.
A short description of data set [13]: Oral bioavailability in dog at 10 mg/kg. The format is ADME, organism-based, Canis lupus familiaris. As to conditions: in vivo. Put shortly: (§1)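 Dogs dosed orally at 10 mg/kg; plasma pharmacokinetic parameters determined.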
Data set [14] can be described thus: AUCall in dog at 2 mg/kg, iv. Type of data set: ADME, organism-based, Canis lupus familiaris. Also noted: dose 2 mg/kg, route intravenous. The following applies: plasma.
Data set [15] is described as follows: Tmax in dog at 10 mg/kg, po. Further details: dose 10 mg/kg, route oral. Type of data set: ADME, organism-based, Canis lupus familiaris. As to conditions: in vivo. Put shortly: as §1
Data set [16] can be described thus: Cmax in dog at 10 mg/kg, po. The format is ADME, organism-based, Canis lupus familiaris. Further details: dose 10 mg/kg, route oral. As to conditions: in vivo. In outline: as §1
Data set [17] is described as follows: Oral bioavailability in rat at 20 mg/kg. Type of data set: ADME, organism-based. The following applies: in vivo.

`Cc1noc(-c2ccc3c(c2)c2c(n3CCCOc3cc(F)cc(F)c3)CCCC2)n1` registered an area under the curve (AUC) in data set [1] of 404 ng·h/mL. For the same molecule, the peak level in data set [2] (Cmax) was 821 ng/mL. Moreover, in data set [3], the Vd worked out at 22.1 L/kg.
Molecule `COC(=O)c1ccc2c(c1)c1c(n2CCCNc2nc(OC)cc(OC)n2)CCCC1` came in with an AUC in [1] of 521 ng·h/mL. In data set [2], this molecule registered a Cmax of 182 ng/mL. For the same molecule, in [3], the Vd came to 11.3 L/kg.
With `Cc1noc(-c2ccc3c(c2)c2c(n3CCCSc3cc(F)cc(F)c3)CCCC2)n1`, the Cmax in data set [4] was 3880 ng/mL; in data set [8] it was 955 ng/mL; in data set [2] it was 2990 ng/mL; in [16], 625 ng/mL. Moreover, the AUC in the data set on Rattus norvegicus [5] is 143 ng·h/mL; in data set [6], 4230 ng·h/mL; in [1] it was 1180 ng·h/mL; in data set [12] it was 2010 ng·h/mL; in data set [14] it was 1750 ng·h/mL. Besides, the Drug metabolism entry in the data set on Rattus norvegicus [7] is reported as “Not Active”. In addition, the time to peak (Tmax) in data set [9] worked out at 2.33 h; in data set [15], 2 h. In [10], this molecule had a solubility greater than 1000 µg/mL. In addition, the Vd was 1.8 L/kg in data set [11] and 3.64 L/kg in data set [3]. In [13], the bioavailability worked out at 34%.
Molecule `CCc1cc(CC)nc(OCCCn2c3c(c4cc(-c5nc(C)no5)ccc42)CCCC3)n1` showed an AUC in [1] of 497 ng·h/mL. The molecule further showed a Cmax in data set [2] of 1050 ng/mL. Moreover, the Vd in data set [3] amounted to 18.9 L/kg.
In [1], `Cc1noc(-c2ccc3c(c2)c2c(n3CCCS(=O)(=O)N(C)C)CCCC2)n1` returned an exposure (AUC) of 520 ng·h/mL. This molecule also had a maximum concentration (Cmax) in data set [2] of 1240 ng/mL. Besides, in [3], the Vd is 3.96 L/kg.
With `Cc1noc(-c2ccc3c(c2)c2c(n3CC(F)COc3cc(F)cc(F)c3)CCCC2)n1` (stereo not drawn), the results for the AUC in data set [6] and in data set [1] were 3140 ng·h/mL and 691 ng·h/mL, respectively. Further, the Cmax in [8] was 747 ng/mL; in data set [2] it was 1710 ng/mL. In data set [9], the Tmax is 2.67 h. Moreover, the Vd in data set [3] was determined as 5.52 L/kg. This molecule returned a bioavailability in [17] of 38%.
As for `COc1cc(OC)nc(NCCCn2c3c(c4cc(S(C)(=O)=O)ccc42)CCCC3)n1`, in data set [1], the AUC came to 902 ng·h/mL. Besides, the Cmax in data set [2] is 1080 ng/mL. The Vd in data set [3] is 3.51 L/kg.
